For 29 compounds, Emax, IC50 and Ki results are on record in ChEMBL document CHEMBL1139014, “Stereochemical sensitivity of the human UDP-glucuronosyltransferases 2B7 and 2B17” (J Med Chem, 2006).

For series [1], the target named is T1, UGT2B17 (Homo sapiens, UniProt O75795).
T1 sequence (O75795 whole entry): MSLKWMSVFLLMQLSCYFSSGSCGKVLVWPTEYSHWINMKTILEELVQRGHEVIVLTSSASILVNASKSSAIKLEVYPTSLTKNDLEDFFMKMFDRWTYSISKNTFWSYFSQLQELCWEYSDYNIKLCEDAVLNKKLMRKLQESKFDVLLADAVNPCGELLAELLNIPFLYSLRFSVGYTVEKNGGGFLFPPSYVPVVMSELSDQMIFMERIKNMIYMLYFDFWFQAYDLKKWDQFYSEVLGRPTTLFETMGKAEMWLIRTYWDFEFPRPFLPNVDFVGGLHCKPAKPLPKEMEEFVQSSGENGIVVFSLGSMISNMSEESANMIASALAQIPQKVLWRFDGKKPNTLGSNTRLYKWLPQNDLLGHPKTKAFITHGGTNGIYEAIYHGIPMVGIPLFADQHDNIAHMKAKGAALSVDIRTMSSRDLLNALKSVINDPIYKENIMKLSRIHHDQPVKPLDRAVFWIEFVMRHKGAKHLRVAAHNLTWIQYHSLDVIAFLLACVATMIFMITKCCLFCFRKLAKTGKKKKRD
The series can be described thus: (§1) Inhibition of UGT2B17. Particulars: human; read-out: Imax. The essentials:
(§2)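 IC50 against UGT2B17-catalyzed glucuronidation of scopoletin, using His-tagged enzyme from insect cells at 0.1 µg/µL. Scopoletin was 300 µM (its Km) with inhibitor at 10–1000 µM. For poorly soluble aliphatic alcohols, inhibitor was 5–100 µM and scopoletin 50 µM. Buffer was 5.0 mM phosphate pH 7.4 with MgCl2 and saccharic lactone. UDPGlcA 5.0 mM; 15 min at 37 °C. Scopoletin glucuronide was read by HPLC fluorescence and fitted to the two-parameter Hill equation.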

The target in series [2] is T2, UDP-glucuronosyltransferase 2B17 (Homo sapiens, UniProt O75795).
T2 sequence (O75795 whole entry): T1 sequence (O75795 whole entry)
The series is described as §1. The essentials: as §2

The target in series [3] is T3, UDP-glucuronosyltransferase 2B7 (Homo sapiens, UniProt P16662).
T3 sequence (P16662 whole entry): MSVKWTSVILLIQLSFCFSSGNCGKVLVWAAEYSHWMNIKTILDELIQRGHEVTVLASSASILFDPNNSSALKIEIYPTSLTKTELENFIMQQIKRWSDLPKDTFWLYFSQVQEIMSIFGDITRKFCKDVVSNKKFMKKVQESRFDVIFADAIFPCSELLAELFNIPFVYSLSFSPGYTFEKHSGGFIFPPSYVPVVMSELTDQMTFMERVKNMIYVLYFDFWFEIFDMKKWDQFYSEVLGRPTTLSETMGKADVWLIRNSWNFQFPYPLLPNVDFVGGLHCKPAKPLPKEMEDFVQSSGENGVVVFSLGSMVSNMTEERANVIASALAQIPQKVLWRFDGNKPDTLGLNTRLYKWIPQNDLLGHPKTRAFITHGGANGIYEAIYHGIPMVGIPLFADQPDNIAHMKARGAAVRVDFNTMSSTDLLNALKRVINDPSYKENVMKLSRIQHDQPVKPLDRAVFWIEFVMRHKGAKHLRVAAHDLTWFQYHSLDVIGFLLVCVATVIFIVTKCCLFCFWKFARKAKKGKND
The series can be described thus: (§3) Inhibition of UGT2B7.

Series [4] has as its target T4, UGT2B7 (Homo sapiens, UniProt P16662).
T4 sequence (P16662 whole entry): T3 sequence (P16662 whole entry)
The description is as §3. The note with it: human; read-out: Imax.

Series [5] addresses T2, UDP-glucuronosyltransferase 2B17. The series can be described thus: Non competitive inhibition of UGT2B17-catalyzed scopoletin glucuronidation. Type of series: functional. The essentials:
(§4)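 His-tagged human UGT2B17 expressed in insect cells, 0.1 µg/µL, in 5.0 mM phosphate (pH 7.4) with 10 mM MgCl2 and 5.0 mM saccharic acid-1,4-lactone. Initial velocities were taken at scopoletin 100, 250, 500, 1000 and 2000 µM, with racemic inhibitors at three levels bracketing Kic estimated by Cheng-Prusoff. UDPGlcA (5.0 mM final) started the reaction after 5 min preincubation at 37 °C; run 15 min. Scopoletin glucuronide was measured by HPLC fluorescence. Inhibition mechanism was fitted by simultaneous nonlinear regression.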

In series [6] the target is T3, UDP-glucuronosyltransferase 2B7. The experiment in a line: Competitive inhibition of UGT2B7-catalyzed scopoletin glucuronidation. Type of series: functional. The essentials: (§5)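 Recombinant human UGT2B7 from baculovirus-infected insect cells, 0.1 µg/µL, in 5.0 mM phosphate (pH 7.4), 10 mM MgCl2 and 5.0 mM saccharic acid-1,4-lactone. Racemates were tested at three concentrations bracketing Kic estimated by Cheng-Prusoff. Scopoletin was 100–2000 µM. After 5 min preincubation at 37 °C, 5.0 mM UDPGlcA was added and the reaction ran 15 min. Glucuronide was read by HPLC fluorescence (ex 335/em 455 nm). Mechanism came from simultaneous nonlinear regression.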

The target is the same in series [7]. The series can be described thus: Non competitive inhibition of UGT2B7-catalyzed scopoletin glucuronidation. Type of series: functional. The essentials:
as §5

Series [8] has as its target T2, UDP-glucuronosyltransferase 2B17. The series can be described thus: Competitive inhibition of UGT2B17-catalyzed scopoletin glucuronidation. Type of series: functional. The essentials: as §4

In general, IC50 refers to the concentration that inhibits the measured activity by half. A lower IC50 goes with greater potency in that assay. For the compound `Cc1ccc2c(c1)[C@@H](O)CC2`, the Emax in series [1] was determined as 58.3%; in series [4], 64.4%. The IC50 in series [2] was 728 µM; in series [3] it was 540 µM.

Regarding `O[C@@H]1CCCc2ccccc21`, the Emax in series [1] stood at 78.8%; in series [4], 73.6%. For the same compound, the IC50 in series [2] turned out to be 242 µM; in series [3], 337 µM.

For `C[C@@H](O)c1c2ccccc2cc2ccccc12`, the Emax came out at 13.1% in series [1] and 19.8% in series [4]. The IC50 in series [2] is 703 µM; in series [3], 344 µM.

For the compound `COc1cccc2c1CCC[C@@H]2O`, the Emax in series [1] amounted to 89.1%; in series [4], 80.2%. Moreover, the IC50 was 132 µM in series [2] and 301 µM in series [3].

Consider `Cc1cc(C)c2c(c1)[C@@H](O)CCC2`, for which the Emax in series [1] is 90.5%; in series [4], 83.5%. Also, the results for the half-maximal inhibitory concentration (IC50) in series [2] and in series [3] were 98 µM and 166 µM, respectively.

On to `O[C@@H]1CCOc2ccccc21`, for which the Emax in series [1] stood at 69.3%; in series [4], 65.8%. Also, the IC50 is 448 µM in series [2] and 507 µM in series [3].

`O[C@H]1CCCc2ccccc21`: the Emax is 76.1% in series [1] and 67.8% in series [4]. Further, the IC50 in series [2] amounted to 374 µM; in series [3] it was 489 µM.

On to `C[C@@H](O)c1ccc2ccccc2c1`, for which the Emax in series [1] came out at 16.7%. The IC50 in series [2] came to 578 µM.

As for `Cc1ccc2c(c1)[C@H](O)CCO2`, the Emax in series [1] was 72.6%; in series [4], 83.5%. Also, the IC50 in series [2] stood at 365 µM; in series [3], 225 µM.

Turning to `O=[N+]([O-])c1ccc2c(c1)[C@@H](O)CCC2`, the Emax in series [1] is 77.4%; in series [4], 62.5%. The IC50 in series [2] is 305 µM; in series [3], 651 µM.

As for `C[C@@H](O)c1cccc2ccccc12`, the Emax in series [1] was determined as 18.9%; in series [4], 41.9%. Besides, the IC50 in series [2] is 389 µM; in series [3] it was 130 µM.

Consider `Cc1cccc2c1CC[C@@H]2O`, for which the Emax in series [1] is 61.7%; in series [4] it was 86.4%. Besides, the IC50 in series [2] is 608 µM; in series [3], 179 µM.

Regarding `O[C@H]1CCc2ccccc21`, the Emax in series [1] turned out to be 63.4%; in series [4], 67.3%. Besides, the IC50 in series [2] turned out to be 545 µM; in series [3], 513 µM.

On to `COc1ccc2c(c1)[C@@H](O)CCC2`, for which the figures for the Emax in series [1] and in series [4] were 80.4% and 77.2%, respectively. The IC50 is 216 µM in series [2] and 351 µM in series [3].

`O[C@@H]1CCc2ccccc21`: the Emax in series [1] was found to be 65.3%; in series [4], 77.1%. Moreover, the results for the IC50 in series [2] and in series [3] were 517 µM and 275 µM, respectively.

For `Cc1cccc2c1CC[C@H]2O` (racemic), the Emax came to 60.1% in series [1] and 76% in series [4]. Further, the IC50 was 682 µM in series [2] and 317 µM in series [3].

As usually defined, the Ki is the equilibrium dissociation constant of an inhibitor or competing ligand from its target. Low readings indicate tighter binding, high ones weaker binding. For the compound `Cc1ccc2c(c1)C(O)CC2` (racemic), the Ki turned out to be 1440 µM in series [5], 301 µM in series [6], 624 µM in series [7] and 427 µM in series [8].

In the case of `O[C@H]1CCOc2ccccc21` (racemic), the Emax in series [1] is 74.8%; in series [4] it was 68.7%. Also, the values for the IC50 in series [2] and in series [3] were 319 µM and 518 µM, respectively.

Take `Cc1ccc2c(c1)C(O)CCO2` (racemic): the inhibitory constant (Ki) is 608 µM in series [5], 113 µM in series [6], 258 µM in series [7] and 201 µM in series [8].

As to `C[C@H](O)c1c2ccccc2cc2ccccc12` (racemic), the figures for the Emax in series [1] and in series [4] were 11.1% and 17.7%, respectively. The IC50 in series [2] is 606 µM; in series [3] it was 532 µM.

Consider `C[C@H](O)c1ccc2ccccc2c1` (racemic), for which the Emax in series [1] worked out at 9.12%. Besides, the IC50 in series [2] worked out at 657 µM.

Consider `COc1ccc2c(c1)[C@H](O)CCC2` (racemic), for which the Emax in series [1] was 84.7%; in series [4], 80.4%. Moreover, the results for the IC50 in series [2] and in series [3] were 162 µM and 284 µM, respectively.

As to `Cc1cc(C)c2c(c1)C(O)CCC2` (racemic), the Ki in series [5] was determined as 190 µM; in series [6] it was 101 µM; in series [7] it was 192 µM; in series [8], 57.8 µM.

For `C[C@H](O)c1cccc2ccccc12` (racemic), the Emax in series [1] was 14.3%; in series [4], 31.8%. The values for the IC50 in series [2] and in series [3] were 537 µM and 214 µM, respectively.

In the case of `Cc1ccc2c(c1)[C@H](O)CC2` (racemic), the Emax came to 69.6% in series [1] and 71.2% in series [4]. Also, the IC50 in series [2] was 489 µM; in series [3], 394 µM.

Consider `COc1cccc2c1CCC[C@H]2O` (racemic), for which the Emax in series [1] stood at 88.9%; in series [4] it was 76.5%. The IC50 in series [2] is 112 µM; in series [3], 366 µM.

On to `O=[N+]([O-])c1ccc2c(c1)[C@H](O)CCC2` (racemic), for which the Emax in series [1] is 83.5%; in series [4], 61.9%. Further, the IC50 came to 217 µM in series [2] and 599 µM in series [3].

For `Cc1ccc2c(c1)[C@@H](O)CCO2` (racemic), the values for the Emax in series [1] and in series [4] were 75.3% and 85%, respectively. Besides, the IC50 in series [2] is 325 µM; in series [3] it was 182 µM.

For the compound `Cc1cc(C)c2c(c1)[C@H](O)CCC2` (racemic), the Emax in series [1] turned out to be 87.8%; in series [4], 85.7%. Also, the IC50 in series [2] is 144 µM; in series [3], 158 µM.
